Results from ChEMBL document CHEMBL1149844, “Antibacterial C-geranylflavonoids from Paulownia tomentosa Fruits” (2008).
≈ marks a conversion by molar mass, not a printed value.

Tests used:
Bacillus cereus = experiment: Antibacterial activity against Bacillus cereus ATCC 11778 after 24 hrs by broth microdilution method; type: functional; settings: ATCC 11778, 24 h
Procedure, shortened: (§1)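 Bacteria grown and tested in Mueller-Hinton broth. Seven 2-fold dilutions spanning 32 to 0.5 µg mL-1, each well inoculated with bacterial suspension at 10^7 CFU mL-1, incubated 37 °C for 24 h. Turbidity read at 600 nm. MIC is the lowest concentration giving 80% growth reduction versus the compound-free growth control. DMSO (5% v/v) in TBS as negative control, triplicates.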

Bacillus subtilis = experiment: Antibacterial activity against Bacillus subtilis ATCC 6633 after 24 hrs by broth microdilution method; type: functional; settings: ATCC 6633, 24 h; procedure, shortened: as §1
Enterococcus faecalis = experiment: Antibacterial activity against Enterococcus faecalis ATCC 29212 after 24 hrs by broth microdilution method; type: functional; settings: ATCC 29212, 24 h; procedure, shortened: as §1
Listeria monocytogenes = experiment: Antibacterial activity against Listeria monocytogenes ATCC 7644 after 24 hrs by broth microdilution method; type: functional; settings: ATCC 7644, 24 h; procedure, shortened: as §1
Staphylococcus aureus = experiment: Antibacterial activity against Staphylococcus aureus ATCC 25923 after 24 hrs by broth microdilution method; type: functional; settings: ATCC 25923, 24 h; procedure, shortened: as §1
[1] = system: Staphylococcus epidermidis; experiment: Antibacterial activity against Staphylococcus epidermidis ATCC 12228 after 24 hrs by broth microdilution method; type: functional; settings: ATCC 12228, 24 h; procedure, shortened: as §1
Escherichia coli = experiment: Antibacterial activity against Escherichia coli ATCC 25922 after 24 hrs by broth microdilution method; type: functional; settings: ATCC 25922, 24 h; procedure, shortened: as §1
Pseudomonas aeruginosa = experiment: Antibacterial activity against Pseudomonas aeruginosa ATCC 27853 after 24 hrs by broth microdilution method; type: functional; settings: ATCC 27853, 24 h; procedure, shortened: as §1
Salmonella enteritidis = experiment: Antibacterial activity against Salmonella enteritidis ATCC 13076 after 24 hrs by broth microdilution method; type: functional, Salmonella enterica subsp. enterica serovar Enteritidis; settings: Salmonella enterica, ATCC 13076, 24 h; procedure, shortened: as §1
Candida albicans = experiment: Antibacterial activity against Candida albicans ATCC 10231 after 48 hrs by broth microdilution method; type: functional
Procedure, shortened: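 Yeast grown and tested in Mueller-Hinton broth, microdilution with seven 2-fold dilutions from 32 to 0.5 µg mL-1. Inoculum at 10^7 CFU mL-1, 37 °C for 48 h. Growth measured as turbidity at 600 nm. MIC is the lowest concentration cutting growth by 80% relative to the compound-free control. DMSO (5% v/v) in TBS as negative control, run in triplicate.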

For `COc1cc([C@@H]2CC(=O)c3c(cc(O)c(C/C=C(\C)CCC=C(C)C)c3O)O2)ccc1O`, the MIC (Bacillus cereus) was 4 µg/mL (≈ 9.12 µM), the MIC (Bacillus subtilis) was 8 µg/mL (≈ 18.2 µM) and the MIC (Enterococcus faecalis) was 8 µg/mL (≈ 18.2 µM). The MIC (Listeria monocytogenes) was 4 µg/mL (≈ 9.12 µM), the MIC (Staphylococcus aureus) was 8 µg/mL (≈ 18.2 µM) and the MIC [1] was 4 µg/mL (≈ 9.12 µM). The MIC (Escherichia coli) was greater than 32 µg/mL, the MIC (Pseudomonas aeruginosa) was greater than 32 µg/mL and the MIC (Salmonella enteritidis) was greater than 32 µg/mL. For the same compound, the MIC (Candida albicans; ATCC 10231, 48 h) was greater than 32 µg/mL.

In the case of `COc1cc([C@H]2Oc3cc(O)c(C/C=C(\C)CCC=C(C)C)c(O)c3C(=O)[C@@H]2O)ccc1O`, the MIC (Bacillus cereus) is reported as 2 µg/mL (≈ 4.4 µM), the MIC (Bacillus subtilis) is reported as 4 µg/mL (≈ 8.8 µM) and the MIC (Enterococcus faecalis) is reported as 4 µg/mL (≈ 8.8 µM). For the same compound, the MIC (Listeria monocytogenes) was 2 µg/mL (≈ 4.4 µM), the MIC (Staphylococcus aureus) was 2 µg/mL (≈ 4.4 µM) and the MIC [1] was 2 µg/mL (≈ 4.4 µM). It also gave an MIC (Escherichia coli) greater than 32 µg/mL, an MIC (Pseudomonas aeruginosa) greater than 32 µg/mL and an MIC (Salmonella enteritidis) greater than 32 µg/mL. For the same compound, the MIC (Candida albicans; ATCC 10231, 48 h) was greater than 32 µg/mL.

With `COc1cc([C@@H]2CC(=O)c3c(cc(O)c(C/C=C(\C)CCC=C(C)C)c3O)O2)cc(O)c1O` the MIC (Bacillus cereus) was 4 µg/mL (≈ 8.8 µM), the MIC (Bacillus subtilis) was 4 µg/mL (≈ 8.8 µM) and the MIC (Enterococcus faecalis) was 4 µg/mL (≈ 8.8 µM). For the same compound, the MIC (Listeria monocytogenes) was 4 µg/mL (≈ 8.8 µM), the MIC (Staphylococcus aureus) was 2 µg/mL (≈ 4.4 µM) and the MIC [1] was 4 µg/mL (≈ 8.8 µM). The MIC (Escherichia coli) was greater than 32 µg/mL, the MIC (Pseudomonas aeruginosa) was greater than 32 µg/mL and the MIC (Salmonella enteritidis) was greater than 32 µg/mL. It also gave an MIC (Candida albicans; ATCC 10231, 48 h) greater than 32 µg/mL.

Compound `COc1cc([C@@H]2CC(=O)c3c(cc(O)c(C/C=C(\C)CCC=C(C)C)c3O)O2)cc(OC)c1O` has an MIC (Bacillus cereus) of 4 µg/mL (≈ 8.54 µM), an MIC (Bacillus subtilis) of 4 µg/mL (≈ 8.54 µM) and an MIC (Enterococcus faecalis) of 4 µg/mL (≈ 8.54 µM). For the same compound, the MIC (Listeria monocytogenes) was 4 µg/mL (≈ 8.54 µM), the MIC (Staphylococcus aureus) was 4 µg/mL (≈ 8.54 µM) and the MIC [1] was 4 µg/mL (≈ 8.54 µM). The MIC (Escherichia coli) was greater than 32 µg/mL, the MIC (Pseudomonas aeruginosa) was greater than 32 µg/mL and the MIC (Salmonella enteritidis) was greater than 32 µg/mL. It also gave an MIC (Candida albicans; ATCC 10231, 48 h) greater than 32 µg/mL.

In the case of `CC(C)=CCC/C(C)=C/Cc1c(O)cc2c(c1O)C(=O)C[C@@H](c1ccc(O)cc1)O2` [BONANNIONE A], the MIC (Bacillus cereus) is reported as 4 µg/mL (≈ 9.79 µM), the MIC (Bacillus subtilis) is reported as 4 µg/mL (≈ 9.79 µM) and the MIC (Enterococcus faecalis) is reported as 4 µg/mL (≈ 9.79 µM). The MIC (Listeria monocytogenes) was 4 µg/mL (≈ 9.79 µM), the MIC (Staphylococcus aureus) was 8 µg/mL (≈ 19.6 µM) and the MIC [1] was 4 µg/mL (≈ 9.79 µM). For the same compound, the MIC (Escherichia coli) was greater than 32 µg/mL, the MIC (Pseudomonas aeruginosa) was greater than 32 µg/mL and the MIC (Salmonella enteritidis) was greater than 32 µg/mL. It also gave an MIC (Candida albicans; ATCC 10231, 48 h) greater than 32 µg/mL.

Compound `O=C(O)c1cn(C2CC2)c2cc(N3CCNCC3)c(F)cc2c1=O` [CIPROFLOXACIN] has an MIC (Bacillus cereus) of 1 µg/mL (≈ 3.02 µM), an MIC (Bacillus subtilis) of 2 µg/mL (≈ 6.04 µM) and an MIC (Enterococcus faecalis) of 1 µg/mL (≈ 3.02 µM). The MIC (Listeria monocytogenes) was 1 µg/mL (≈ 3.02 µM), the MIC (Staphylococcus aureus) was 0.5 µg/mL (≈ 1.51 µM) and the MIC [1] was 1 µg/mL (≈ 3.02 µM). It also gave an MIC (Salmonella enteritidis) of 0.015 µg/mL (≈ 0.0453 µM).

`CC(C)=CCC/C(C)=C/Cc1c(O)cc2c(c1O)C(=O)C[C@@H](c1ccc(O)c(O)c1)O2` [NYMPHAEOL A] was tested, and the MIC (Bacillus cereus) was 4 µg/mL (≈ 9.42 µM), the MIC (Bacillus subtilis) was 4 µg/mL (≈ 9.42 µM) and the MIC (Enterococcus faecalis) was 4 µg/mL (≈ 9.42 µM). It also gave an MIC (Listeria monocytogenes) of 4 µg/mL (≈ 9.42 µM), an MIC (Staphylococcus aureus) of 4 µg/mL (≈ 9.42 µM) and an MIC [1] of 4 µg/mL (≈ 9.42 µM). It also gave an MIC (Escherichia coli) greater than 32 µg/mL, an MIC (Pseudomonas aeruginosa) greater than 32 µg/mL and an MIC (Salmonella enteritidis) greater than 32 µg/mL. The MIC (Candida albicans; ATCC 10231, 48 h) was greater than 32 µg/mL.

`COc1cc([C@@H]2CC(=O)c3c(cc(O)c(C/C=C(\C)C/C=C/C(C)(C)O)c3O)O2)ccc1O` [TOMENTODIPLACONE B] showed an MIC (Bacillus cereus) greater than 32 µg/mL, an MIC (Bacillus subtilis) greater than 32 µg/mL and an MIC (Enterococcus faecalis) greater than 32 µg/mL. For the same compound, the MIC (Listeria monocytogenes) was greater than 32 µg/mL, the MIC (Staphylococcus aureus) was greater than 32 µg/mL and the MIC [1] was greater than 32 µg/mL. The MIC (Escherichia coli) was greater than 32 µg/mL, the MIC (Pseudomonas aeruginosa) was greater than 32 µg/mL and the MIC (Salmonella enteritidis) was greater than 32 µg/mL. It also gave an MIC (Candida albicans; ATCC 10231, 48 h) greater than 32 µg/mL.

With `C=C(C)C(O)CC/C(C)=C/Cc1c(O)cc2c(c1O)C(=O)C[C@@H](c1ccc(O)c(OC)c1)O2` (stereo partly specified) [TOMENTODIPLACONE] the MIC (Bacillus cereus) was 16 µg/mL (≈ 35.2 µM), the MIC (Listeria monocytogenes) was 32 µg/mL (≈ 70.4 µM) and the MIC (Staphylococcus aureus) was 16 µg/mL (≈ 35.2 µM). For the same compound, the MIC [1] was 32 µg/mL (≈ 70.4 µM), the MIC (Escherichia coli) was greater than 32 µg/mL and the MIC (Pseudomonas aeruginosa) was greater than 32 µg/mL. It also gave an MIC (Salmonella enteritidis) greater than 32 µg/mL and an MIC (Candida albicans; ATCC 10231, 48 h) greater than 32 µg/mL.

NYSTATIN gave an MIC (Candida albicans) of 4 µg/mL.
